Measured values from ChEMBL document CHEMBL1142068, “Reduced susceptibility to polyenes associated with a missense mutation in the ERG6 gene in a clinical isolate of Candida glabrata with pseudohyphal growth” (2007).
≈ marks a conversion by molar mass, not a printed value. Calls of active or inactive are those of the source. The calls are words filed in the database; no cut-off is given here.

Assays:
[1] = test system: Nakaseomyces glabratus; assay: Growth inhibition of polyene-resistant Candida glabrata 21229 isolate in YEPD agar plates at 4 mg/ml; assay type: functional, organism-based
[2] = test system: Nakaseomyces glabratus; assay: Growth inhibition of Candida glabrata 21231 isolate in YEPD agar plates at 4 mg/ml; assay type: functional, organism-based
Procedure, shortened: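 Dye susceptibility on YEPD agar plates with dye at increasing levels from 0.1 to 4 mg/ml. Inocula ranged from 2 × 10^6 to 2 × 10^2 cells. The read-out is the minimum dye concentration that inhibited growth of the same quantity of cells.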

[3] = test system: Nakaseomyces glabratus; assay: Susceptibility of Candida glabrata 21229F34 isolate with URA3 by disk diffusion method; assay type: functional
[4] = test system: Nakaseomyces glabratus; assay: Susceptibility of Candida glabrata 21229C218 isolate expressing ERG6 gene by disk diffusion method; assay type: functional
Procedure, shortened: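 Complemented ura3 derivative carrying a plasmid-borne ERG6 copy was selected on selective medium. Amphotericin B susceptibility was tested by disk diffusion on Casitone agar (pH 7.2) with Neosensitab tablets. Read-out is the growth-inhibition zone diameter in mm.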

[5] = test system: Nakaseomyces glabratus; assay: Antimicrobial activity against Candida glabrata 21231 isolate by E-test; assay type: functional
[6] = test system: Nakaseomyces glabratus; assay: Susceptibility of Candida glabrata 21231 isolate at 10 ug by disk diffusion method; assay type: functional; conditions: read-out: IZ
Procedure, shortened: (§1)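 Disk diffusion was run on Casitone agar (pH 7.2) with Neosensitab tablets. Tablets held 10 μg for amphotericin B, econazole, miconazole and clotrimazole, and 8 μg for itraconazole. Read-out is the inhibition-zone diameter in mm, as the mean of triplicates. Isolates were compared by Wilcoxon-Mann-Whitney test, unilateral α = 0.05.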

[7] = test system: Nakaseomyces glabratus; assay: Susceptibility of polyene-resistant Candida glabrata 21229 isolate at 10 ug by disk diffusion method; assay type: functional; conditions: read-out: IZ
Procedure, shortened: (§2)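 Disk diffusion on Casitone agar (pH 7.2, chloramphenicol 0.5 g/liter) with drug tablets. Tablet drug contents: voriconazole 1 μg, itraconazole 8 μg, amphotericin B/miconazole/clotrimazole 10 μg, fluconazole/ketoconazole 15 μg, nystatin 50 μg. Read-out is growth inhibition zone diameter (mm), mean of triplicates. Isolates were compared by Wilcoxon-Mann-Whitney test, unilateral α = 0.05.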

[8] = test system: Nakaseomyces glabratus; assay: Antimicrobial activity against polyene-resistant Candida glabrata 21229 isolate by E-test; assay type: functional
[9] = test system: Nakaseomyces glabratus; assay: Susceptibility of polyene-resistant Candida glabrata 21229 isolate by disk diffusion method; assay type: functional; procedure, shortened: as §2
[10] = test system: Nakaseomyces glabratus; assay: Susceptibility of polyene-resistant Candida glabrata 21229 isolate at 15 ug by disk diffusion method; assay type: functional; conditions: read-out: IZ; procedure, shortened: as §2
[11] = test system: Nakaseomyces glabratus; assay: Susceptibility of Candida glabrata 21231 isolate at 15 ug by disk diffusion method; assay type: functional; conditions: read-out: IZ; procedure, shortened: as §2
[12] = test system: Nakaseomyces glabratus; assay: Susceptibility of Candida glabrata 21231 isolate at 8 ug by disk diffusion method; assay type: functional; conditions: read-out: IZ; procedure, shortened: as §1
[13] = test system: Nakaseomyces glabratus; assay: Susceptibility of polyene-resistant Candida glabrata 21229 isolate at 8 ug by disk diffusion method; assay type: functional; conditions: read-out: IZ; procedure, shortened: as §2
[14] = test system: Nakaseomyces glabratus; assay: Susceptibility of polyene-resistant Candida glabrata 21229 isolate at 1 ug by disk diffusion method; assay type: functional; procedure, shortened: as §2
[15] = test system: Nakaseomyces glabratus; assay: Susceptibility of polyene-resistant Candida glabrata 21229 isolate at 50 ug by disk diffusion method; assay type: functional, organism-based; procedure, shortened: as §2
[16] = test system: Nakaseomyces glabratus; assay: Susceptibility of Candida glabrata 21231 isolate at 50 ug by disk diffusion method; assay type: functional, organism-based; procedure, shortened: as §2

Compound	MIC [5]	zone of inhibition at 10 µg/disc [6]	zone of inhibition at 10 µg/disc [7]	MIC [8]	also measured
Nc1c(/N=N/c2ccc(-c3ccc(/N=N/c4cc(S(=O)(=O)O)c5ccccc5c4N)cc3)cc2)cc(S(=O)(=O)O)c2ccccc12					Activity [1]: inactive; Activity [2]: inactive
C[C@@H]1[C@H](O)[C@@H](C)/C=C/C=C/C=C/C=C/C=C/C=C/C=C/[C@H](O[C@@H]2O[C@H](C)[C@@H](O)[C@H](N)[C@@H]2O)C[C@@H]2O[C@](O)(C[C@@H](O)C[C@@H](O)[C@H](O)CC[C@@H](O)C[C@@H](O)CC(=O)O[C@H]1C)C[C@H](O)[C@H]2C(=O)O [AMPHOTERICIN B]	0.029 µg/mL (≈ 0.0314 µM)	34 mm	13 mm	1.3 µg/mL (≈ 1.41 µM)	inhibition zone (IZ) [3]: 16 mm; inhibition zone (IZ) [4]: 30 mm; inhibition zone (IZ) [9]: 16 mm
CC[C@H](C)C[C@H](C)CCCCCCCCC(=O)N[C@H]1C[C@@H](O)[C@@H](NCCN)NC(=O)[C@@H]2[C@@H](O)CCN2C(=O)[C@H]([C@H](O)CCN)NC(=O)[C@H]([C@H](O)[C@@H](O)c2ccc(O)cc2)NC(=O)[C@@H]2C[C@@H](O)CN2C(=O)[C@H]([C@@H](C)O)NC1=O [CASPOFUNGIN]	0.023 µg/mL (≈ 0.021 µM)			0.024 µg/mL (≈ 0.022 µM)	
Clc1ccccc1C(c1ccccc1)(c1ccccc1)n1ccnc1 [CLOTRIMAZOLE]		26 mm	40 mm		
OC(Cn1cncn1)(Cn1cncn1)c1ccc(F)cc1F [FLUCONAZOLE]	3.7 µg/mL (≈ 12.1 µM)			1 µg/mL (≈ 3.27 µM)	zone of inhibition at 15 µg/disc [10]: 50 mm; zone of inhibition at 15 µg/disc [11]: 20 mm
CCC(C)n1ncn(-c2ccc(N3CCN(c4ccc(OCC5COC(Cn6cncn6)(c6ccc(Cl)cc6Cl)O5)cc4)CC3)cc2)c1=O (stereo not drawn) [ITRACONAZOLE]	18.7 µg/mL (≈ 26.5 µM)			1.8 µg/mL (≈ 2.55 µM)	zone of inhibition at 8 µg/disc [12]: 16 mm; zone of inhibition at 8 µg/disc [13]: 30 mm
CC(=O)N1CCN(c2ccc(OCC3COC(Cn4ccnc4)(c4ccc(Cl)cc4Cl)O3)cc2)CC1 (stereo not drawn) [KETOCONAZOLE]	0.136 µg/mL (≈ 0.256 µM)			0.034 µg/mL (≈ 0.064 µM)	zone of inhibition at 15 µg/disc [10]: 50 mm; zone of inhibition at 15 µg/disc [11]: 24 mm
Clc1ccc(COC(Cn2ccnc2)c2ccc(Cl)cc2Cl)c(Cl)c1 (stereo not drawn) [MICONAZOLE]		18 mm	30 mm		
C[C@@H](c1ncncc1F)[C@](O)(Cn1cncn1)c1ccc(F)cc1F [VORICONAZOLE]	0.125 µg/mL (≈ 0.358 µM)			0.047 µg/mL (≈ 0.135 µM)	zone of inhibition at 1 µg/disc ([14]; Nakaseomyces glabratus, 21229, read-out: IZ): 43 mm; zone of inhibition at 1 µg/disc ([14]; read-out: IZ): 43 mm
NYSTATIN					inhibition zone (IZ) [15]: 16 mm; inhibition zone (IZ) [16]: 34 mm
